The values that follow come from ChEMBL document CHEMBL1126123, “Reversible inhibitors of the gastric (H+/K+)-ATPase. 3. 3-substituted-4-(phenylamino)quinolines” (J Med Chem, 1992).

Each structure is given as a SMILES string.

The target in test [1] is T1, Potassium-transporting ATPase (Sus scrofa, UniProt P19156). Briefly: […] inhibit the activity of K+ stimulated gastric ATPase. Format: tissue-based, Stomach. Summed up: (§1)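 Initial screen of K+-stimulated ATPase activity in a lyophilized gastric vesicle preparation at pH 7, in vitro.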
T1 sequence (P18434 whole entry): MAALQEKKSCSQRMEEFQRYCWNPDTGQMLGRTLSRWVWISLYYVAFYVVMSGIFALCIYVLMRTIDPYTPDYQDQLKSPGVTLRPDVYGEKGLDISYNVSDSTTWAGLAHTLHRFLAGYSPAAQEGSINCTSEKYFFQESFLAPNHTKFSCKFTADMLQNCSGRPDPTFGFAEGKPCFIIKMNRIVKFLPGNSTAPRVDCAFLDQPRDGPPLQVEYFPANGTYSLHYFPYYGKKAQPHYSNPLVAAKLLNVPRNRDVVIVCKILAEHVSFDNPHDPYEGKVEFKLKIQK
T1 sequence (P19156 whole entry): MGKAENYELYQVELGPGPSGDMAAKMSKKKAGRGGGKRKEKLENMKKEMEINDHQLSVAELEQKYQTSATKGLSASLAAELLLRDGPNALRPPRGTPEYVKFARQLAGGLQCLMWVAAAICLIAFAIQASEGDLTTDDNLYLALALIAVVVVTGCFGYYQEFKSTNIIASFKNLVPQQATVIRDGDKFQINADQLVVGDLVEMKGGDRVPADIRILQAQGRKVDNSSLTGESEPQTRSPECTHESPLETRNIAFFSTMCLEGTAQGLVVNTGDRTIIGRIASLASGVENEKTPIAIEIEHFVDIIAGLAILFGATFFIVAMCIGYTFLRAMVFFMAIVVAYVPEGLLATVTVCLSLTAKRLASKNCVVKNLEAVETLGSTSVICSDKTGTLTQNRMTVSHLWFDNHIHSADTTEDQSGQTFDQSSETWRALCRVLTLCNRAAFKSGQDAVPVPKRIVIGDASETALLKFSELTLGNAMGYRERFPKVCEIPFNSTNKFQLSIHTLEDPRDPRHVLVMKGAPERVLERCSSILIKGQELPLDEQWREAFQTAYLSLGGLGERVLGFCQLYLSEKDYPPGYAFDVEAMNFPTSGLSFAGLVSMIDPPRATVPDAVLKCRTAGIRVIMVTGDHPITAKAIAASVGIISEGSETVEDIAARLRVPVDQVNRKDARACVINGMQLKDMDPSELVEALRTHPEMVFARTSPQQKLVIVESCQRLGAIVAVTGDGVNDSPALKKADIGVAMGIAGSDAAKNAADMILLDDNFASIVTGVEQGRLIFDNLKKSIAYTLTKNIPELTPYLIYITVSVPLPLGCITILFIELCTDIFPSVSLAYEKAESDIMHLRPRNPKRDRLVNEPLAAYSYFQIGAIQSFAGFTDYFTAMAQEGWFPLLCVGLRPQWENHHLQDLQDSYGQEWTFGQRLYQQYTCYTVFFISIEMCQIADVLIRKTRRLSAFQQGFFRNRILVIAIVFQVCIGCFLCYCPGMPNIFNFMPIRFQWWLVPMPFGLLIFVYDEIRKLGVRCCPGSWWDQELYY
Test [2] has as its target Potassium-transporting ATPase (Rattus norvegicus) (UniProt P09626+P18598). Briefly: Inhibition of pentagastrin stimulated gastric acid secretion in anesthetized rat at 10 umol/kg upon intravenous administration. Format: functional, organism-based. The settings on record: Stomach.
The target of test [3] is T1, Potassium-transporting ATPase. Briefly: (§2) […] inhibit the activity of gastric H+/K+ ATPase. Format: tissue-based, Stomach. Summed up:
as §1

The target in test [4] is T2, Potassium-transporting ATPase (Sus scrofa) (UniProt P18434+P19156). Described as §2. Format: tissue-based. The following applies: Stomach. Summed up:
as §1

Test [5] concerns the target T2, Potassium-transporting ATPase (Sus scrofa). Briefly: […] inhibit the activity of K+ stimulated gastric ATPase at 100 uM. Format: tissue-based. The settings on record: Stomach.
The subject of test [6] is Canis familiaris. Briefly: Inhibition of histamine stimulated gastric acid secretion was tested in heidenhain pouch dog at 4 uM/kg upon oral administration. Format: functional, Canis lupus familiaris, Stomach.
The test system of test [7] is Canis familiaris. Briefly: Inhibition of histamine stimulated gastric acid secretion was tested in heidenhain pouch dog upon intravenous administration. The following applies: Canis lupus familiaris, Stomach. Format: functional.
Test [8] relates to Rattus norvegicus. Briefly: Compound was evaluated for inhibition pentagastrin stimulated gastric acid secretion in anesthetized rat when administered intravenously. Format: functional. The following applies: Stomach, iv. Summed up:
(§3)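 Anesthetized rat with lumen-perfused stomach; acid secretion induced by pentagastrin; compound given intravenously.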

In test [9] the target is T3, Potassium-transporting ATPase subunit beta (Rattus norvegicus) (UniProt P18598).
T3 sequence (whole entry): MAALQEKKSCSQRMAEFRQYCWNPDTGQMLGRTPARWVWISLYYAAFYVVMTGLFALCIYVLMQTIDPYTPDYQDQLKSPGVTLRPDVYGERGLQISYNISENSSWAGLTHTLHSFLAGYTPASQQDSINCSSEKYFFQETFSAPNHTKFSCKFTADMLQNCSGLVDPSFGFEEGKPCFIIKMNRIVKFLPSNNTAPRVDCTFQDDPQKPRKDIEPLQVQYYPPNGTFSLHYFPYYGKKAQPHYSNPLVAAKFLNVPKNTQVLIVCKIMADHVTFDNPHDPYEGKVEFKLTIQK
Briefly: Inhibition of pentagastrin stimulated gastric acid secretion in anesthetized rat upon intravenous administration. Format: functional, organism-based. The settings on record: Stomach. In a few lines: as §3

Test [10] relates to Canis familiaris. Briefly: Inhibition of histamine stimulated gastric acid secretion was tested in heidenhain pouch dog at 1 umol/kg upon intravenous administration. Format: functional. The settings on record: Canis lupus familiaris, Stomach.
The subject of test [11] is Rattus norvegicus. Briefly: inhibition pentagastrin stimulated gastric acid secretion in anesthetized rat when compound (10 umol/kg) administered intravenously. Format: functional, Stomach.
The test system of test [12] is Canis familiaris. Briefly: Inhibition of histamine stimulated gastric acid secretion was tested in heidenhain pouch dog upon oral administration. Format: functional. The settings on record: Canis lupus familiaris, Stomach.

For the compound `Cc1ccccc1Nc1ccnc2ccccc12`, in test [1], the IC50 is 1.43 µM. Further, in test [2], the inhibition stood at 16%.

As for `CCOC(=O)c1cnc2ccccc2c1Nc1ccccc1C`, in [1], the IC50 was determined as 0.6 µM. The inhibition in [2] is 49%.

The compound `COc1cccc2c(Nc3ccccc3C)c(C(N)=O)cnc12` displayed an IC50 in [3] of 15.3 µM.

Take `COc1cccc2c(Nc3ccccc3C)c(C(=O)O)cnc12`: the inhibition in test [4] is 30%.

Consider `COc1cccc2c(Nc3ccccc3C)c(C(=O)N3CCCC3)cnc12`, for which the inhibition was 15% in test [2] and 20% in test [5].

`CCCc1cnc2c(OC)cccc2c1Nc1ccccc1C` returned a half-maximal inhibitory concentration (IC50) in [1] of 8.63 µM. This compound also came in with an inhibition in test [2] of 34%.

In test [1], `CCCC(O)c1cnc2c(OC)cccc2c1Nc1ccccc1C` (stereo not given) returned a half-inhibitory concentration (IC50) of 55 µM.

Compound `CCCNC(=O)c1cnc2c(OC)cccc2c1Nc1ccccc1C` yielded an IC50 in test [1] of 22 µM. In addition, in [2], the inhibition was found to be 40%.

`CCOC(=O)c1cnc2c(OC)cccc2c1Nc1ccccc1C.Cl` registered an Inhibition in test [6] of 11.1%. Also, the ED50 worked out at 0.49 µmol/kg in test [7] and 8.23 µmol/kg in test [8].

In the case of `CCCCCC(=O)c1cnc2c(OC)cccc2c1Nc1ccccc1C`, the IC50 in test [1] amounted to 2.77 µM. Besides, in [9], the 50% effect level (ED50) was put at a dose of 10.7 µmol/kg.

`COc1cccc2c(Nc3ccccc3C)c(C(=O)C3CCCC3)cnc12`: in test [1], half-maximal inhibition (IC50) was put at 1.7 µM. Besides, in test [2], the inhibition worked out at 56%. This compound yielded an Inhibition in test [6] of 55.7%.

Regarding `Cc1ccccc1Nc1c([N+](=O)[O-])cnc2ccccc12`, the inhibition in test [2] amounted to 30%.

With `COc1cccc2c(Nc3ccccc3C)c(C(=O)C3CCCCC3)cnc12`, in [1], 3.8 µM corresponded to half-maximal inhibition (IC50). The compound further had an inhibition in [2] of 42%.

As for `COc1cccc2c(Nc3ccccc3C)ccnc12`, the IC50 in test [1] was found to be 0.1 µM. Besides, the 50% effect level in test [9] (ED50) was put at a dose of 12.7 µmol/kg.

Turning to `CCNC(=O)c1cnc2c(OC)cccc2c1Nc1ccccc1C`, the IC50 in [1] is 2.94 µM. The compound also showed an inhibition in test [2] of 58%.

In test [1], `COc1cccc2c(Nc3ccccc3C)c(C(C)O)cnc12` (stereo not given) showed an IC50 of 24 µM.

Take `CCC(=O)c1cnc2c(OC)cccc2c1Nc1ccccc1C`: in [10], the inhibition in vivo at 1 µmol/kg stood at 80.9%. In addition, in test [1], the IC50 is 0.4 µM. Moreover, the 50% effect level in test [9] (ED50) was put at a dose of 1.39 µmol/kg. In addition, in test [6], the Inhibition was found to be 92.3%.

In test [1], `CCOC(=O)c1cnc2c(OC)cccc2c1N(C)c1ccccc1` returned an IC50 of 89 µM.

`CCCCNC(=O)c1cnc2c(OC)cccc2c1Nc1ccccc1C` yielded an IC50 in test [1] of 65 µM. In test [2], the inhibition was determined as 30%.

For the compound `COc1cccc2c(Nc3ccccc3C)c(C(C)=O)cnc12`, the inhibition in vivo at 1 µmol/kg in test [10] turned out to be 11%. The IC50 in test [1] was found to be 4.8 µM. The same compound registered an ED50 in test [9] of 13.2 µmol/kg.

Regarding `CCCC(=O)c1cnc2ccccc2c1Nc1ccccc1C`, the inhibition in vivo at 1 µmol/kg in test [10] is 45.4%. This compound also displayed a half-maximal inhibitory concentration (IC50) in test [1] of 0.97 µM. In [9], this compound yielded an ED50 of 5.45 µmol/kg.

`CCCC(=O)c1cnc2c(OC)cccc2c1Nc1ccccc1` showed an IC50 in test [1] of 4 µM. Also, the inhibition in test [2] came out at 34%.

As for `Cc1ccccc1Nc1c(N)cnc2ccccc12`, inhibition in test [1] was half-maximal at 30.6 µM (IC50). In [2], this compound displayed an inhibition of 27%.

Compound `COc1cccc2c(Nc3ccccc3C)c(CO)cnc12` displayed an IC50 in test [3] of 11.6 µM. The Inhibition in test [11] is given as 5%.

Compound `COc1cccc2c(Nc3ccccc3C)c(C)cnc12` displayed an IC50 in test [1] of 6.1 µM. The compound also yielded an inhibition in test [2] of 12.5%.

Turning to `CCOC(=O)c1cnc2c(OC)cccc2c1Nc1ccccc1.Cl`, the IC50 in [3] was 3.54 µM. Besides, in [11], the Inhibition was determined as 38%.

For `COc1cccc2c(Nc3ccccc3C)c(C(=O)C(C)(C)C)cnc12`, in test [1], inhibition was half-maximal at 2.6 µM (IC50). The compound further came in with an inhibition in [2] of 63%. Also, in test [6], the Inhibition came to 11.3%.

Turning to `CCCC(=O)c1cnc2c(OC)cccc2c1Nc1ccccc1C`, in test [1], the midpoint of inhibition, the IC50, lay at 1.05 µM. Moreover, the figures for the ED50 in test [9], in test [7] and in test [12] were 2.62 µmol/kg, 0.26 µmol/kg and 1.6 µmol/kg, respectively.

In turn, `CO/N=C(\C)c1cnc2c(OC)cccc2c1Nc1ccccc1C` returned an IC50 in [1] of 20.5 µM.

Compound `COc1cccc2c(Nc3ccccc3C)c(C(=O)OCCN(C)C)cnc12` came in with an IC50 in test [1] of 44 µM. Moreover, the inhibition in [2] turned out to be 19%.

In test [1], `COCC(=O)c1cnc2c(OC)cccc2c1Nc1ccccc1C` yielded an IC50 of 12.1 µM. In [9], this compound yielded an ED50 of 12.2 µmol/kg.

`COc1cccc2c(Nc3ccccc3C)c(C(=O)c3ccccc3)cnc12` came in with an IC50 in test [1] of 16.1 µM.

`CN/C(=N\CCSCc1nc[nH]c1C)NC#N` [CIMETIDINE]: the ED50 came to 1.7 µmol/kg in test [7] and 8.5 µmol/kg in test [12].

`COc1cccc2c(Nc3ccccc3C)c(C(=O)C3CCC3)cnc12`: in [1], the IC50 turned out to be 1.2 µM. The same compound returned an inhibition in [2] of 47%.

As for `Cc1ccccc1Nc1c(Br)cnc2ccccc12`, the IC50 in test [1] was 14.1 µM. In test [2], this compound registered an inhibition of 31%.

Turning to `CCC[S+]([O-])c1cnc2ccccc2c1Nc1ccccc1C` (stereo not given), the inhibition stood at 21% in test [2] and 19% in test [5].

Compound `CNC(=O)c1cnc2c(OC)cccc2c1Nc1ccccc1C` had an IC50 in test [3] of 6.73 µM. In test [11], this compound registered an Inhibition of 28%.

As to `COc1cccc2c(Nc3ccccc3C)c(C(=O)NCc3ccccc3)cnc12`, the half-maximal inhibitory concentration (IC50) in [1] was found to be 49 µM. This compound also showed an inhibition in [2] of 13%.

Regarding `COc1cccc2c(Nc3ccccc3C)c(C(=O)NC(C)(C)CO)cnc12`, the results for the inhibition in [2] and in test [5] were 13% and 26%, respectively.

In the case of `COc1cccc2c(Nc3ccccc3C)c(C(=O)C(C)C)cnc12`, the inhibition in vivo at 1 µmol/kg in [10] came out at 75%. In test [1], this compound registered an IC50 of 1.09 µM. Further, in [9], it took a dose of 1.92 µmol/kg to reach the 50% effect level (ED50). The compound further returned an Inhibition in test [6] of 44.6%.

For `C=CCNC(=O)c1cnc2c(OC)cccc2c1Nc1ccccc1C`, the IC50 in test [1] was 3.45 µM. In test [2], the inhibition was 38%.

In [5], `CCOC(=O)c1cnc2c(OC)cccc2c1Oc1ccccc1C` had an inhibition of 13%.

In test [1], `CCC(CC)C(=O)c1cnc2c(OC)cccc2c1Nc1ccccc1C` had an IC50 of 1.8 µM. In test [2], this compound returned an inhibition of 55%.

`CCCSc1cnc2ccccc2c1Nc1ccccc1C` registered an IC50 in test [1] of 5.14 µM. Further, the inhibition in test [2] amounted to 11%.

As usually defined, the IC50 is the midpoint of a concentration-inhibition curve. By inhibition is commonly meant how much of the control response was suppressed. Low values mean little suppression, high ones strong suppression. A word on the Inhibition: it is the share of the control response that was lost under treatment. A high value points to strong suppression. In general, ED50 refers to the midpoint of the dose-response relation. One may read the inhibition in vivo as the change of the read-out against control, counted positive when it falls. A higher inhibition in vivo goes with strong suppression.
